# Experimental data of several laboratories.
# Mode: inhibitor
# SLCO1B3 S112A: Solute carrier organic anion transporter family member 1B3 (SLCO1B3, Homo sapiens, UniProt Q9NPD5, S112A)
# HDAC4: Histone deacetylase 4 (HDAC4, Homo sapiens, UniProt P56524)
# VCP: Transitional endoplasmic reticulum ATPase (VCP, Homo sapiens, UniProt P55072)
# BLK: Tyrosine-protein kinase Blk (BLK, Homo sapiens, UniProt P51451)
# SLCO1B3 M233I: Solute carrier organic anion transporter family member 1B3 (SLCO1B3, Homo sapiens, UniProt Q9NPD5, M233I)
SMILES,target,test,setting,IC50 [µM]
CC1(C)NC(=O)N(c2ccc([N+](=O)[O-])c(C(F)(F)F)c2)C1=O,"Aldo-keto reductase family 1 member C3 (AKR1C3, Homo sapiens, UniProt P42330)",enzyme activity,,5
CN(Cc1cnc2nc(N)nc(N)c2n1)c1ccc(C(=O)N[C@@H](CCC(=O)O)C(=O)O)cc1,SLCO1B3 S112A,"transporter uptake, radiometric",2 min,> 100
O=C(O[C@@H]1[C@@H](O)[C@H](Oc2cc(O)c3c(c2)O[C@H](c2ccccc2)CC3=O)O[C@@H]2COC(=O)c3cc(O)c(O)c(O)c3-c3c(cc(O)c(O)c3O)C(=O)O[C@@H]12)c1cc(O)c(O)c(O)c1,"Protein disulfide-isomerase A4 (PDIA4, Homo sapiens, UniProt P13667)","enzyme activity, fluorescence",,7.8
Cc1cc(O)c(-c2ccc([C@@H](C)CN(C)C)cc2)c2c1[nH]c(=O)c1sccc12,"Cyclin-dependent kinase 13, with cyclin K (CDK13, Homo sapiens, UniProt Q14004)",enzyme activity,,> 1
O=C(O[C@@H]1Cc2c(O)cc(O)cc2O[C@@H]1c1cc(O)c(O)c(O)c1)c1cc(O)c(O)c(O)c1,"Protein disulfide-isomerase (P4HB, Homo sapiens, UniProt P07237)","enzyme activity, fluorescence",,243
O=C(NO)c1ccc(Cn2cnc3c(Nc4cccc([N+](=O)[O-])c4)ncnc32)cc1,HDAC4,enzyme activity,,0.531
Cc1cc2c(C(N)=O)cccc2n1-c1nc2c(c(NCc3ccccn3)n1)CCCN2,VCP,"enzyme activity, ADP detection",,0.115
C[C@H]1CN(C2COC2)CCN1c1ccc(Nc2cc(-c3ccnc(N4CCn5c(cc6c5CC(C)(C)C6)C4=O)c3CO)cn(C)c2=O)nc1,BLK,enzyme activity,,> 5
Cc1c(C(N)=O)c2ccccc2n1-c1nc2c(c(NCc3ccccc3)n1)CCCN2,VCP,"enzyme activity, ADP detection",,0.393
COc1cccc2c1C(=O)c1c(O)c3c(c(O)c1C2=O)C[C@@](O)(C(=O)CO)C[C@@H]3O[C@H]1C[C@H](N)[C@H](O)[C@H](C)O1,SLCO1B3 S112A,"transporter uptake, radiometric",2 min,> 100
CCc1oc2ccccc2c1C(=O)c1cc(Br)c(O)c(Br)c1,"Solute carrier family 2, facilitated glucose transporter member 9 (SLC2A9, Homo sapiens, UniProt Q9NRM0)",transporter uptake,oocytes,87.6
CC#CC(=O)N1CCC[C@H]1c1nc(-c2ccc(C(=O)Nc3ccccn3)cc2)c2c(N)nccn12,BLK,enzyme activity,,4.22
N=C(N)c1ccc(OCCCCCOc2ccc(C(=N)N)cc2)cc1,"Coagulation factor XIII A chain (F13A1, Homo sapiens, UniProt P00488)","enzyme activity, fluorescence",,> 50
Cc1cc2c(C(=O)O)cccc2n1-c1nc2c(c(NCc3ccccc3)n1)CCCN2,VCP,"enzyme activity, ADP detection",,0.032
CC(C)n1c(/C=C/C(O)CC(O)CC(=O)O)c(-c2ccc(F)cc2)c2ccccc21 (stereo not shown),SLCO1B3 M233I,"transporter uptake, radiometric",2 min,11
NC/C(=C\F)COc1cccc(Cn2c(=S)[nH]c(=O)c3[nH]cnc32)c1,"Lactoperoxidase (LPO, Bos taurus, UniProt P80025)",enzyme activity,,7.5
CONC(=O)c1cccc2c1cc(C)n2-c1nc2c(c(NCc3ccccc3)n1)CCCN2,VCP,"enzyme activity, ADP detection",,0.026
CC(=O)O[C@H]1C(=O)[C@@]2(C)[C@H]([C@H](OC(=O)c3ccccc3)[C@]3(O)C[C@H](OC(=O)[C@H](O)[C@@H](NC(=O)c4ccccc4)c4ccccc4)C(C)=C1C3(C)C)[C@]1(OC(C)=O)CO[C@@H]1C[C@@H]2O,SLCO1B3 M233I,"transporter uptake, radiometric",2 min,> 100
COc1ccc(N(Cc2csc(-c3ccc(C)cc3)n2)C(=O)CCCCCC(=O)NO)cc1,HDAC4,enzyme activity,,> 10
